Source: publication PMC4955361 (Bioorganic & medicinal chemistry letters, 2016)
Each block holds one molecule with its values, some of them ahead of it.

Experiments:
[1] = Intrinsic clearance in rat hepatic microsomes; assay type: in vitro ADME; details: predicted hepatic clearance from in vitro intrinsic clearance
[2] = Intrinsic clearance in human hepatic microsomes; assay type: in vitro ADME; details: predicted hepatic clearance from in vitro intrinsic clearance
[3] = Rat brain:plasma distribution; assay type: in vivo; details: in words
[4] = target: T1, M1 (Homo sapiens, UniProt P11229); test: Built-in HTS counterscreen, human M1; assay type: cell-based
T1 sequence (P11229 1-460): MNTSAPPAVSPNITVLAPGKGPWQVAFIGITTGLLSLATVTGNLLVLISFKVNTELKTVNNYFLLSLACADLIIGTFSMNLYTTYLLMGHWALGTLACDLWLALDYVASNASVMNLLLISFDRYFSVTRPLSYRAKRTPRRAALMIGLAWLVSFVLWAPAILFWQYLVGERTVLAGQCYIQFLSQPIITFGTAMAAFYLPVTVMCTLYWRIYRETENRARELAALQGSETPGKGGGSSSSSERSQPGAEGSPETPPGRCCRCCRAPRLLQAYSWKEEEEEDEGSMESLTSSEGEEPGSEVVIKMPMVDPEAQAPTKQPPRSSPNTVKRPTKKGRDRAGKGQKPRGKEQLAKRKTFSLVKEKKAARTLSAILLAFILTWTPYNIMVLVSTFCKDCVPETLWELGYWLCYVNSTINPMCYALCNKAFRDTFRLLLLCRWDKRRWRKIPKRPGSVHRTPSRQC

[5] = target: T2, M5 (Homo sapiens, UniProt P08912); test: Built-in HTS counterscreen, human M5; assay type: cell-based
T2 sequence (P08912 1-532): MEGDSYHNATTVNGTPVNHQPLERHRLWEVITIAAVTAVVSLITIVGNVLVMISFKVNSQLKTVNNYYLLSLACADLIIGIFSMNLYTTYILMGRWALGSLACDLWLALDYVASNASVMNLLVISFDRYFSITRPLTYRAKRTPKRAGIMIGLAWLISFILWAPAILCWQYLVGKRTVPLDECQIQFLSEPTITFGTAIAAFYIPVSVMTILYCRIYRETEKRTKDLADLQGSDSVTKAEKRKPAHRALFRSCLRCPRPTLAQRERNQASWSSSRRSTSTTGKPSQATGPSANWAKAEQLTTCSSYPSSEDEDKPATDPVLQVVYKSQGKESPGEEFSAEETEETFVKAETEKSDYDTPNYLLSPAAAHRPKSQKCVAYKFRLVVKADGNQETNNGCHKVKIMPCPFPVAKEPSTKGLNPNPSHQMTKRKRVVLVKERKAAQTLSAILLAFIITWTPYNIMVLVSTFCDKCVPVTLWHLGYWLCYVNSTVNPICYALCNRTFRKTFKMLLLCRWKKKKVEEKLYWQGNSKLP

[6] = target: T3, human M4 (Homo sapiens, UniProt P08173); assay type: cell-based; details: read-out: % ACh Max ± SEM
T3 sequence (P08173 1-479): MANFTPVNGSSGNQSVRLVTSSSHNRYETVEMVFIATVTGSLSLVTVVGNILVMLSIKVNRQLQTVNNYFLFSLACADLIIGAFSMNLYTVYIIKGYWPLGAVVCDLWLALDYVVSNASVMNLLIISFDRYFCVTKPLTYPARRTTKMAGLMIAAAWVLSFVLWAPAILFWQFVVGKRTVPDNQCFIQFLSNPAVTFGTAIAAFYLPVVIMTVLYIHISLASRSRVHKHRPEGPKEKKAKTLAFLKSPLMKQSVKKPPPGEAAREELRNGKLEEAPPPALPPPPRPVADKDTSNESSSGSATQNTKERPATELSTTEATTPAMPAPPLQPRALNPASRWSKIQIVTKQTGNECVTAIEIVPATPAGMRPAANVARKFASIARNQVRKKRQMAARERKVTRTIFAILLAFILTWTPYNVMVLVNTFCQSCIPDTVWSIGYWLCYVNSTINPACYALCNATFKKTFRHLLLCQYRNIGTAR
In short: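 Functional Ca2+ mobilization read-out in CHO cells co-expressing human M4 and the chimeric G protein Gqi5. Test compound is applied with a fixed ~EC20 concentration of acetylcholine. PAM potency is reported as EC50/pEC50 and efficacy as % of the acetylcholine maximum. Values are means of at least three independent determinations.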

[7] = target: T1, M1; test: Muscarinic receptor subtype selectivity, M1; assay type: cell-based; details: for potency at M1 relative to M4: antagonist; for selectivity versus M1: data not shown
[8] = target: T4, M2 (Homo sapiens, UniProt P08172); test: Muscarinic receptor subtype selectivity, M2; assay type: cell-based; details: antagonist
T4 sequence (P08172 1-466): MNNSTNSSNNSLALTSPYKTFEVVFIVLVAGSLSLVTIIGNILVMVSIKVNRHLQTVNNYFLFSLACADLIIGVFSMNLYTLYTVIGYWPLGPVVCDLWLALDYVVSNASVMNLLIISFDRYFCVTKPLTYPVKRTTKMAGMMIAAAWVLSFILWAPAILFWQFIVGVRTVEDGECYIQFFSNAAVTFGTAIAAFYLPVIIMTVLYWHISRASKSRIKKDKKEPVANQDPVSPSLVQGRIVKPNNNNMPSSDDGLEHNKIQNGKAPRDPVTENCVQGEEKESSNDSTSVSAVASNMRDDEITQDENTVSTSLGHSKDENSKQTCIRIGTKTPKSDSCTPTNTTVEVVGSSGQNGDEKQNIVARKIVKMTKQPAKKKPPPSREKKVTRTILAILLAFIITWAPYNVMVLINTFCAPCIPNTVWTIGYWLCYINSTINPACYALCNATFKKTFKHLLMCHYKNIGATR

[9] = test system: CYP450; test: CYP450 inhibition profile; assay type: in vitro ADME; details: in words
[10] = target: T2, M5; test: Muscarinic receptor subtype selectivity, M5; assay type: cell-based; details: for potency at M5 relative to M4: antagonist; for selectivity versus M5: data not shown
[11] = target: M3 (Homo sapiens, UniProt P20309); test: Muscarinic receptor subtype selectivity, M3; assay type: cell-based; details: antagonist
[12] = Metabolite identification; assay type: in vitro ADME; details: human hepatic microsomes, NADPH-dependent
[13] = Metabolite identification; assay type: in vitro ADME; details: rat hepatic microsomes, NADPH-dependent
[14] = test system: rodent; details: cited from earlier work
[15] = test system: rats; details: by potentiation of receptor activation by endogenous acetylcholine; cited from earlier work

Sequence of M3 (P20309 whole entry): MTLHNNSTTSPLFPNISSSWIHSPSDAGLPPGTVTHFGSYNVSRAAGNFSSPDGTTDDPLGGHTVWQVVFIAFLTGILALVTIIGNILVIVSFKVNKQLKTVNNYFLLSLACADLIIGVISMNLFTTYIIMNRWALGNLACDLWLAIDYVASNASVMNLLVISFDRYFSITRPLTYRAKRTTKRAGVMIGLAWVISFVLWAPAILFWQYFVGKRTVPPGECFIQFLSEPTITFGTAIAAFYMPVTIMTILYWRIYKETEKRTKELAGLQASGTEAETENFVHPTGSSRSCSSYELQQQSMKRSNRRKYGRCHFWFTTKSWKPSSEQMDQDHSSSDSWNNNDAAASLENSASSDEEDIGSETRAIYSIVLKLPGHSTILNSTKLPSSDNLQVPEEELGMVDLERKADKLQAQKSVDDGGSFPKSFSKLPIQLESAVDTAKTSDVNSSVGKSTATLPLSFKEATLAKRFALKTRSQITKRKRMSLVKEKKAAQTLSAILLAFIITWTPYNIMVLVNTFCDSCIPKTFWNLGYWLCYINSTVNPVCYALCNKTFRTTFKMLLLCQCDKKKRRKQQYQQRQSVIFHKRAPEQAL

predicted CLhep, rat [1]: 67 mL/min/kg
predicted CLhep, human [2]: 16 mL/min/kg
SMILES: Cc1sc2ncnc(N3CCC(C(=O)N4CCCC4)CC3)c2c1C [11a]

CNS penetration [3]: not CNS penetrant
activity on human M1 [4]: inactive
activity on human M5 [5]: inactive
Emax [6]: 91 ± 4%
SMILES: Cc1sc2ncnc(N3CCC(C(=O)Nc4ccc(S(N)(=O)=O)cc4)CC3)c2c1C [compound 5]

potency at M1 relative to M4 [7]: similarly potent
potency at M2 relative to M4 [8]: similarly potent
CYP450 inhibition profile [9]: acceptable
potency at M5 relative to M4 [10]: similarly potent
potency at M3 relative to M4 [11]: similarly potent
SMILES: CCCCN(c1ccc(C)nc1)C1CCN(c2ncnc3sc(C)c(C)c23)CC1 [compound 20]

predicted CLhep, rat [1]: 68 mL/min/kg
major pathway of metabolism in rat [13]: hydroxylation of the 5,6-dimethyl moiety
predicted CLhep, human [2]: 20 mL/min/kg
SMILES: Cc1ccc(OC2CCN(c3ncnc4sc(C)c(C)c34)CC2)cn1 [14b]
major metabolic route in human [12]: heteroatom (likely the thiophene sulfur) oxidation

selectivity versus M1 [7]: retaining selectivity
selectivity versus M5 [10]: retaining selectivity
SMILES: Cc1sc2ncnc(N3CCC(C(=O)Nc4ccc(F)cc4Cl)CC3)c2c1C [10g]

SMILES: Cc1nnc2sc(C(=O)NCc3ccc(S(=O)(=O)C(F)(F)F)cc3)c(N)c2c1C [VU0467154]
in vivo efficacy in rodent antipsychotic and cognition models [14]: robust in vivo efficacy

potency at M1 relative to M4 [7]: similarly potent
potency at M2 relative to M4 [8]: similarly potent
CYP450 inhibition profile [9]: acceptable
potency at M5 relative to M4 [10]: similarly potent
potency at M3 relative to M4 [11]: similarly potent
SMILES: CCCN(c1ccc(C)nc1)C1CCN(c2ncnc3sc(C)c(C)c23)CC1 [compound 19]

selectivity versus M1 [7]: retaining selectivity
selectivity versus M5 [10]: retaining selectivity
SMILES: Cc1sc2ncnc(N3CCC(C(=O)Nc4ccc(S(C)(=O)=O)cc4)CC3)c2c1C [10e]

selectivity versus M1 [7]: retaining selectivity
selectivity versus M5 [10]: retaining selectivity
SMILES: Cc1sc2ncnc(N3CCC(C(=O)Nc4cc(Cl)ccc4Cl)CC3)c2c1C [10h]

SMILES: COc1ccc(CNC(=O)c2sc3nc(C)cc(C)c3c2N)cc1 [VU0152100]
antipsychotic-like activity in rats [15]: displayed antipsychotic-like activity

predicted CLhep, rat [1]: 50 mL/min/kg
predicted CLhep, human [2]: 12 mL/min/kg
SMILES: Cc1ccc(OC2CCN(c3ncnc4ccc(F)cc34)CC2)cn1 [17b]

predicted CLhep, rat [1]: 68 mL/min/kg
predicted CLhep, human [2]: 14 mL/min/kg
SMILES: Cc1sc2ncnc(N3CCC(C(=O)N4CC[C@H](F)C4)CC3)c2c1C [11b]
